In test [1] the target is Programmed cell death 1 ligand 1 (Homo sapiens) (UniProt Q9NZQ7). Description: Induction of hydrophobic tag tethering degradation of PD-L1 in human NCI-H460 cells at 10 uM incubated for 24 hrs by Western blot analysis. Type of test: cell-based. The method in brief:
(§1)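 Cells seeded at 1×10^6 per well, incubated overnight, then exposed to DMSO or compound for 24 h. RIPA lysates were denatured at 100 °C for 15 min in SDS-PAGE loading buffer and run on 10% SDS-PAGE. Blots were probed overnight at 4 °C with anti-PD-L1 (1:1000), then a secondary (1:5000), with ECL detection. Bands were semi-quantified by densitometry.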
On the technique in general: A western blot detects proteins with antibodies after separation by electrophoresis.

The target is the same in test [2]. Description: Induction of hydrophobic tag tethering degradation of PD-L1 in human NCI-H460 cells incubated for 24 hrs by Western blot analysis. To be noted: dose 1-10 µM. Type of test: cell-based. The method in brief:
as §1

Test [3] deals with NCI-H460. Description: Cytotoxicity against human NCI-H460 cells at 0.5 to 10 uM incubated for 24 to 72 hrs by MTT assay. Type of test: functional, cell-based. The settings on record: dose 0.5-10 µM, time 24-72 hrs. The method in brief:
(§2)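 NCI-H460 cells seeded at 4×10^3 per well in complete RPMI-1640 (10% FBS, 37 °C, 5% CO2), left 24 h, then given DMSO or compound in DMSO. MTT (5 mg mL⁻¹ in PBS) added after 24, 48 and 72 h exposure, 4 h further; formazan dissolved in isopropanol, absorbance at 570 nm. Triplicate; viability relative to DMSO group (100%).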
For orientation: Tetrazolium assays rely on reduction of a dye to a coloured formazan, in cell work by metabolically active cells.

Test [4] addresses Programmed cell death 1 ligand 1 (Homo sapiens) (UniProt Q9NZQ7). Description: Induction of hydrophobic tag tethering degradation of PD-L1 in human HT-1080 cells incubated for 24 hrs by Western blot analysis. Type of test: cell-based. The settings on record: dose 1-10 µM. The method in brief: as §1
Test [5] has the same target. Description: Induction of hydrophobic tag tethering degradation of PD-L1 in human NCI-H460 cells by immunofluorescence analysis. Type of test: cell-based. The method in brief:
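NCI-H460 cells exposed to compound at various concentrations were fixed in 4% paraformaldehyde for 15 min at room temperature and blocked with 0.5% BSA for 1 h. Anti-PD-L1 (1:200) was applied overnight at 4 °C, then Alexa Fluor 555 donkey anti-rabbit (1:1000) for 30 min in the dark. Nuclei were stained with DAPI and cells imaged by confocal microscopy.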

For test [6] the target is unchanged. Description: Induction of hydrophobic tag tethering degradation of PD-L1 in human NCI-H460 cells at 10 uM incubated for 24 hrs in presence of MG132 by Western blot analysis. Type of test: cell-based.
For test [7] the target is unchanged. Description: Induction of hydrophobic tag tethering degradation of PD-L1 in human NCI-H460 cells at 10 uM by Western blot analysis. Type of test: cell-based. The method in brief:
as §1

Test [8] shares this target. Description: Induction of hydrophobic tag tethering degradation of PD-L1 in human NCI-H460 cells at 1 to 10 uM incubated for 24 hrs by Western blot analysis. Type of test: cell-based. The settings on record: dose 1-10 µM. The method in brief: as §1
The subject of test [9] is NCI-H460. Description: Cytotoxicity against human NCI-H460 cells at 10 uM incubated for 24 to 72 hrs by MTT assay. To be noted: time 24-72 hrs. Type of test: functional, cell-based. The method in brief:
as §2

SMILES strings stand for the structures. Calls of active or inactive are those of the source. The rule behind the calls is not given here.

Sequence of Programmed cell death 1 ligand 1 (Homo sapiens) (Q9NZQ7 whole entry): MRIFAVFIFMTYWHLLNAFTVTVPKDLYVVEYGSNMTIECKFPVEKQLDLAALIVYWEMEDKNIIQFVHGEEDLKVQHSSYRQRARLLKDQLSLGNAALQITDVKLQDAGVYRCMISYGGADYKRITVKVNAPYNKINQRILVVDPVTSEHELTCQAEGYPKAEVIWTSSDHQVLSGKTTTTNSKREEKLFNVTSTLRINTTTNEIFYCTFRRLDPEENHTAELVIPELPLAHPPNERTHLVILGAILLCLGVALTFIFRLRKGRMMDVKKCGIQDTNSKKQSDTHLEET

Take `Cc1c(COc2ccc(CNCCOCCOCCOCCOCCOCCC(=O)NC(C3CCCCC3)C3CCCCC3)cn2)cccc1-c1ccccc1`: in test [1], the result was inactive.

Turning to `Cc1c(-c2ccccc2)cccc1-c1ccc(CNCCOCCOCCOCCC(=O)NN2CCN(C(c3ccc(F)cc3)c3ccc(F)cc3)CC2)cn1`, the outcome in [1] was Active. The Activity entry in test [2] was “Dose-dependent-effect”; in the test with NCI-H460 [3], “Not active; Exhibited Almost No Cytotoxicity”; in test [4], “Dose-dependent-effect”; in [5] it was “Dose-dependent-effect”; in test [6] it was “Not active; Result Indicates That Degradation Of Pd-L1 Occurs Through Proteosome Pathway”; in test [7] it was “Time-dependent-effect; Almost No Degradation Activity Observed For 72 Hrs”.

With `Cc1c(-c2ccccc2)cccc1-c1ccc(CNCCOCCOCCOCCOCCC(=O)NC(c2ccc(F)cc2)c2ccc(F)cc2)cn1`, the result in test [1] was inactive.

As to `Cc1c(COc2ccc(CNCCOCCOCCOCCOCCC(=O)NC34CC5CC(CC(C5)C3)C4)cn2)cccc1-c1ccccc1`, in test [1], the result was inactive.

As to `Cc1c(COc2ccc(CNCCOCCOCCOCCOCCOCCC(=O)NC(c3ccccc3)c3ccccc3)cn2)cccc1-c1ccccc1`, the result in test [1] was inactive.

As to `Cc1c(-c2ccccc2)cccc1-c1ccc(CNCCOCCOCCOCCOCCC(=O)NC(c2ccccc2)c2ccc(C(F)(F)F)cc2)cn1` (centres undefined), the result in [1] was inactive.

On to `Cc1c(COc2ccc(CNCCOCCOCCOCCOCCOCCC(=O)NCCNC(=O)C(C)c3ccc(CC(C)C)cc3)cn2)cccc1-c1ccccc1` (centres undefined), for which the result in test [1] was inactive.

As for `Cc1c(COc2ccc(CNCCOCCOCCC(=O)NCCNC(=O)C(C)c3ccc(CC(C)C)cc3)cn2)cccc1-c1ccccc1` (centres undefined), the outcome in test [1] was inactive.

With `Cc1c(COc2ccc(CNCCOCCOCCOCCOCCC(=O)NCCNC(=O)C(C)c3ccc(CC(C)C)cc3)cn2)cccc1-c1ccccc1` (centres undefined), the outcome in test [1] was inactive.

For the molecule `Cc1c(-c2ccccc2)cccc1-c1ccc(CNCCOCCOCCC(=O)NC(c2ccccc2)c2ccc(C(F)(F)F)cc2)cn1` (centres undefined), the result in test [1] was inactive.

`Cc1c(-c2ccccc2)cccc1-c1ccc(CNCCOCCOCCOCCC(=O)NC(c2ccccc2)c2ccccc2)cn1`: the result in test [1] was Active.

For the molecule `Cc1c(COc2ccc(CNCCOCCOCCOCCOCCC(=O)NC(c3ccccc3)c3ccc(C(F)(F)F)cc3)cn2)cccc1-c1ccccc1` (centres undefined), the outcome in [1] was inactive.

Take `Cc1c(COc2ccc(CNCCOCCOCCOCCC(=O)NC(c3ccccc3)c3ccccc3)cn2)cccc1-c1ccccc1`: the outcome in test [1] was Active. In addition, the Activity result in [8] is listed as “Active; Exhibited Mild Degradation Potency”.

Consider `Cc1c(-c2ccccc2)cccc1-c1ccc(CNCCOCCOCCOCCC(=O)NC(c2ccccc2)c2ccc(C(F)(F)F)cc2)cn1` (centres undefined), for which the outcome in test [1] was inactive.

For `Cc1c(COc2ccc(CNCCOCCOCCC(=O)NC(C3CCCCC3)C3CCCCC3)cn2)cccc1-c1ccccc1`, in [1], the outcome was inactive.

With `Cc1c(COc2ccc(CNCCOCCOCCOCCC(=O)NN3CCN(C(c4ccc(F)cc4)c4ccc(F)cc4)CC3)cn2)cccc1-c1ccccc1`, the result in test [1] was inactive.

Consider `Cc1c(COc2ccc(CNCCOCCOCCOCCOCCC(=O)NC(c3ccccc3)c3ccccc3)cn2)cccc1-c1ccccc1`, for which, in [1], the outcome was Active.

`Cc1c(COc2ccc(CNCCOCCOCCOCCC(=O)NC(C3CCCCC3)C3CCCCC3)cn2)cccc1-c1ccccc1`: in [1], the result was inactive.

Take `Cc1c(-c2ccccc2)cccc1-c1ccc(CNCCOCCOCCC(=O)NC(c2ccccc2)c2ccccc2)cn1`: in [1], the outcome was inactive.

Turning to `Cc1c(COc2ccc(CNCCOCCOCCOCCC(=O)NC34CC5CC(CC(C5)C3)C4)cn2)cccc1-c1ccccc1`, the result in test [1] was inactive.

In the case of `Cc1c(-c2ccccc2)cccc1-c1ccc(CNCCOCCOCCOCCOCCC(=O)NC(c2ccccc2)c2ccccc2)cn1`, in [1], the outcome was Active.

For `Cc1c(COc2ccc(CNCCOCCOCCOCCOCCC(=O)NC(C3CCCCC3)C3CCCCC3)cn2)cccc1-c1ccccc1`, the outcome in test [1] was inactive.

Regarding `Cc1c(COc2ccc(CNCCOCCOCCC(=O)NC34CC5CC(CC(C5)C3)C4)cn2)cccc1-c1ccccc1`, the outcome in test [1] was inactive.

With `Cc1c(-c2ccccc2)cccc1-c1ccc(CNCCOCCOCCC(=O)NN2CCN(C(c3ccc(F)cc3)c3ccc(F)cc3)CC2)cn1`, in test [1], the result was Active. Also, the Activity entry was “Dose-dependent-effect” in test [2]; “Not active; Exhibited Almost No Cytotoxicity” with NCI-H460 [3]; “Dose-dependent-effect” in [4]; “Dose-dependent-effect” in test [5]; “Not active; Result Indicates That Degradation Of Pd-L1 Occurs Through Proteosome Pathway” in test [6]; “Time-dependent-effect; Almost No Degradation Activity Observed For 72 Hrs” in test [7].

For `Cc1c(-c2ccccc2)cccc1-c1ccc(CNCCOCCOCCOCCOCCC(=O)NN2CCN(C(c3ccc(F)cc3)c3ccc(F)cc3)CC2)cn1`, the outcome in test [1] was inactive.

`Cc1c(-c2ccccc2)cccc1-c1ccc(CNCCOCCOCCOCCC(=O)NC(c2ccc(F)cc2)c2ccc(F)cc2)cn1`: in test [1], the result was inactive.

In the case of `Cc1c(COc2ccc(CNCCOCCOCCC(=O)NC(c3ccccc3)c3ccc(C(F)(F)F)cc3)cn2)cccc1-c1ccccc1` (centres undefined), the result in test [1] was inactive.

Turning to `Cc1c(COc2ccc(CNCCOCCOCCC(=O)NN3CCN(C(c4ccc(F)cc4)c4ccc(F)cc4)CC3)cn2)cccc1-c1ccccc1`, in test [1], the outcome was Active. In addition, the Activity entry was “Dose-dependent-effect” in test [2] and “Active; Exhibited Mild Cytotoxicity” in the test with NCI-H460 [9].

For `Cc1c(COc2ccc(CNCCOCCOCCOCCOCCC(=O)NN3CCN(C(c4ccc(F)cc4)c4ccc(F)cc4)CC3)cn2)cccc1-c1ccccc1`, in test [1], the outcome was inactive.

`Cc1c(COc2ccc(CNCCOCCOCCOCCOCCOCCC(=O)NC34CC5CC(CC(C5)C3)C4)cn2)cccc1-c1ccccc1`: the result in [1] was Active.

Regarding `Cc1c(COc2ccc(CNCCOCCOCCC(=O)NC(c3ccccc3)c3ccccc3)cn2)cccc1-c1ccccc1`, the outcome in test [1] was Active. Also, in test [8], the Activity result is on record as “Active; Exhibited Mild Degradation Potency”.

Consider `Cc1c(-c2ccccc2)cccc1-c1ccc(CNCCOCCOCCC(=O)NC(c2ccc(F)cc2)c2ccc(F)cc2)cn1`, for which the result in test [1] was inactive.

Regarding `Cc1c(COc2ccc(CNCCOCCOCCOCCC(=O)NCCNC(=O)C(C)c3ccc(CC(C)C)cc3)cn2)cccc1-c1ccccc1` (centres undefined), in [1], the outcome was inactive.
